Results from ChEMBL document CHEMBL1150050, “Antimutagenic agents from natural products” (J Nat Prod, 1992).
Activity calls are given as the source filed them. The rule behind the calls is not given here.

Key:
Salmonella typhimurium [1] = experiment: Antimutagenic activity in Salmonella Typhimurium TA98 assessed as inhibition of 2-aminoanthracene-induced mutation at 150 ug/plate after 48 to 72 hrs by Ames assay in presence of liver S-9 fraction; format: functional, organism-based; conditions: Salmonella enterica subsp. enterica serovar Typhimurium
Outline: (§1)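 Bacteria were combined with Ames S-9 metabolic activation preparation, test substance in DMSO and 2-aminoanthracene at 2.5 μg/plate, mixed with top agar and incubated 48–72 h. Mutagenicity inhibition was assessed relative to 2-aminoanthracene.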

Salmonella typhimurium [2] = experiment: Toxicity in Salmonella Typhimurium TA100 at 75 to 300 ug/plate after 48 to 72 hrs in presence of liver S-9 fraction; format: organism-based; conditions: salmonella enterica subsp. enterica serovar typhimurium
Outline: (§2)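 Toxicity plates were set up with bacteria, Ames S-9 preparation and test substance, with histidine in place of 2-aminoanthracene. They were mixed with top agar and incubated 48–72 h.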

Salmonella typhimurium [3] = experiment: Toxicity in Salmonella Typhimurium TA98 at 75 to 300 ug/plate after 48 to 72 hrs in presence of liver S-9 fraction; format: organism-based; conditions: salmonella enterica subsp. enterica serovar typhimurium; outline: as §2
Salmonella typhimurium [4] = experiment: Antimutagenic activity in Salmonella Typhimurium TA100 assessed as inhibition of ethyl methanesulfonate-induced mutation at 32 to 300 ug/plate after 48 to 72 hrs by Ames assay in presence of liver S-9 fraction; format: functional, Salmonella enterica subsp. enterica serovar Typhimurium; parameters: scale not given: the % may be the effect or the level left
Salmonella typhimurium [5] = experiment: Antimutagenic activity in Salmonella Typhimurium TA98 assessed as inhibition of 2-aminoanthracene-induced mutation at 75 ug/plate after 48 to 72 hrs by Ames assay in presence of liver S-9 fraction; format: functional, organism-based; conditions: Salmonella enterica subsp. enterica serovar Typhimurium; outline: as §1
Salmonella typhimurium [6] = experiment: Antimutagenic activity in Salmonella Typhimurium TA100 assessed as inhibition of ethyl methanesulfonate-induced mutation at 300 ug/plate after 48 to 72 hrs by Ames assay in presence of liver S-9 fraction; format: functional, organism-based; conditions: Salmonella enterica subsp. enterica serovar Typhimurium
Salmonella typhimurium [7] = experiment: Toxicity in Salmonella Typhimurium TA98 at 75 to 600 ug/plate after 48 to 72 hrs in presence of liver S-9 fraction; format: organism-based; conditions: salmonella enterica subsp. enterica serovar typhimurium; outline: as §2
Salmonella typhimurium [8] = experiment: Toxicity in Salmonella Typhimurium TA100 at 75 to 600 ug/plate after 48 to 72 hrs in presence of liver S-9 fraction; format: organism-based; conditions: salmonella enterica subsp. enterica serovar typhimurium; outline: as §2

Structure (SMILES) | Activity (Salmonella typhimurium [1]) | Activity (Salmonella typhimurium [2]) | Activity (Salmonella typhimurium [3]) | Activity (Salmonella typhimurium [4]) | Activity (Salmonella typhimurium [5]) | Activity (Salmonella typhimurium [6]) | Activity (Salmonella typhimurium [7]) | Activity (Salmonella typhimurium [8])
CC1(C)[C@@H](Br)CC[C@]2(C)Oc3cc(Br)c(O)cc3C[C@@H]12 | Active | Non-toxic | Non-toxic | 80% | Active | Active |  | 
CC(C)=CCC/C(C)=C/Cc1cc(O)c(Br)cc1O [CYMOPOL] |  |  |  |  |  |  | Toxic | Toxic
CC1(C)[C@@H](Br)CC[C@@]2(C)Oc3cc(Br)c(O)cc3C[C@@H]12 [CYMOBARBATOL] | Active | Non-toxic | Non-toxic | 80% | Active | Active |  | 
